Screens: PubChem BioAssay, several laboratories
S1P1 ag pot – S1P1 agonists and agonism potentiators, primary screen, cell-based, primary and confirmation screens, CRE-bla reporter; activation, % at 9.5 µM; S1P1 CRE-bla cells, forskolin, beta-lactamase FRET, potentiator mode; S1P1 agonist co-added at EC20, 2 nM; 100% = saturating reference agonist, 0% = basal; 0.57% of 56,000 active; Sphingosine 1-phosphate receptor 1 (Homo sapiens), P21453;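 active means activation above a cutoff set at the mean activation of all tested compounds plus 3 SD, cut at about 54% in these data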;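 further: forskolin at 4 µM as EC80 and the EC20 agonist is SEW2871; 100% = SEW2871 at its EC100 plus forskolin at EC80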
M1 antagonist – antagonists of rat M1 muscarinic receptor | 3.4% of 64,000 active | CHO-M1 cells, Fluo-4 calcium, ACh EC80 antagonist mode; active compounds read low | Muscarinic acetylcholine receptor M1 (Rattus norvegicus), P08482 | B-score at 10 µM;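 active means calcium fluorescence response, raw or row-and-column corrected B-score, differing from the plate sample mean either way at a set confidence level, mostly lower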
RORa activator – activators of orphan receptor RORA, primary screen, cell-based, luminescence. CHO-K1 Gal4-RORA LBD luciferase reporter; percent increase over mock-subtracted basal signal. activation, % at 10 µM. 1.5% of 65,000 active;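 active means activation above the mean of all tested compounds plus 3 SD, cut at about 49% in these data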;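 further: 0% = DMSO-treated RORA cells and 100% = added signal equal to DMSO minus mock-transfected cells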
S1P3 ag – human S1P3 receptor agonists, primary screen, cell-based, primary and confirmation, NFAT-BLA reporter | 0.1% of 60,000 active | S1P3 NFAT-BLA reporter cells, agonism, FRET ratio; relative to 1 µM S1P, basal subtracted | activation, % at 4.5 µM;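 active means activation above the screen-wide mean plus 3 SD, cut at about 4.5% in these data, passing the limit was not always enough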
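Material: Human S1P3 NFAT-BLA reporter CHO cells | Incubation: Overnight plating, 4 h compound 37 °C, 2 h substrate RT | Signal: FRET β-lactamase substrate fluorescence, excitation 405 nm, 460/535 nm emission ratio, background-subtracted | Compound: 4.5 µM final, single dose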
M1 agonist – M1 muscarinic receptor agonists, primary screen, CHO-M1 cells, Fluo-4 calcium, agonist mode; 3% of 64,000 active; B-score at 10 µM; Muscarinic acetylcholine receptor M1; Fluo-4 calcium fluorescence; active compounds read high;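 active means fluorescence rise, raw or as B-score row- and column-corrected plate score, outside the 99.7% band of its plate's samples, either direction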
SF1 activator – activators of human SF-1, primary screen, cell-based, CHO-K1, Gal4-SF-1 LBD, luciferase luminescence | Steroidogenic factor 1 (Homo sapiens), Q13285 | CHO-K1 Gal4-SF-1 LBD luciferase reporter; % increase over DMSO SF-1-specific signal | activation, % at 10 µM | 1.9% of 65,000 active | AID 522, 2006;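 active means activation above the mean activation of all tested compounds plus 3 SD, cut at about 50% in these data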
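Test system: CHO-K1 cells with Gal4–hSF-1 LBD chimera plus Gal4-driven luciferase; Input: 4,000 cells/well; Compound: 10 µM only; Times: 20 h compound treatment, 37 °C; Measured by: steady-glow luciferase luminescence, read after 15 min reagent incubation; Measure: percent activation versus DMSO; Control set: DMSO and mock-transfected background; Replicates: one test per compound.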
M1 agonist conf – rat M1 muscarinic receptor agonists, confirmation, CHO-M1 cells, Fluo-4 calcium, duplicate retest; shares compounds with M1 agonist; Fluo-4 calcium fluorescence, agonist mode; actives lie on both sides; fluorescence change (max-min) at 10 µM; 19% of 1,700 active; AID 1488, 2009;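 active means fluorescence change differs from the solvent-only DMSO control mean at a set confidence level in both duplicate runs; inconclusive means differs from solvent-only control mean in just one of two runs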;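 further: an EC20 dose of acetylcholine follows compound addition during the same imaging run; raw fluorescence intensity difference in instrument units with no normalization to controls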
M4 ag counter – agonist activity at rat M4 receptor, confirmation, counter-screen for M1 allosteric modulator project, cell-based, agonist mode | AID 1741, 2009 | CHO M4/Gqi5 cells, Fluo-4 calcium fluorescence; actives lie on both sides | fluorescence change (max-min) at 10 µM | shares compounds with M1 agonist | 9% of 1,700 active;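 active means fluorescence change differing from the plate's solvent-only control wells at 99.7% confidence in both duplicates, whether higher or lower; inconclusive means differs from solvent controls in only one of two duplicates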
Target sequence (P08485 whole entry, looked up): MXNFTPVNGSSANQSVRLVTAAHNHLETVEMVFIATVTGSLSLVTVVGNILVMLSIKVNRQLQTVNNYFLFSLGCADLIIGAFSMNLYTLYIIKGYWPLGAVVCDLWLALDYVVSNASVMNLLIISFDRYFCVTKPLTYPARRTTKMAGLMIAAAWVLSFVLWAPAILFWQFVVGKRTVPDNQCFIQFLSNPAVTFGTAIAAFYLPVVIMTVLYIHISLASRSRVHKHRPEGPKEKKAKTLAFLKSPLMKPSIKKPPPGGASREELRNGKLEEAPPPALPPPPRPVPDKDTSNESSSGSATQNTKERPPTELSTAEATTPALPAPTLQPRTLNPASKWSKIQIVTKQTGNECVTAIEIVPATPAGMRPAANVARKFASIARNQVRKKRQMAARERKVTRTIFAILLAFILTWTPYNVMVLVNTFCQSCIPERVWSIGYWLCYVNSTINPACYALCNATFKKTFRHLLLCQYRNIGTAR
* hit, by the source's call; ? = inconclusive; / = no result shown. Shown are actives, neighbours in structure and some others; about 8.8% of the full set was active somewhere.

SMILES | S1P1 ag pot | M1 antagonist | RORa activator | S1P3 ag | M1 agonist | SF1 activator | others
COc1ccc(-n2c(C)nc3c(cnn3-c3ccc(Cl)cc3)c2=O)cc1 | 32.6 | -0.695 | -40.7 | -1.5 | 4.14* | -7.6 | M1 agonist conf=-9.64;M4 ag counter=-53.2
CCOc1cc(NC(=O)C2CC2)c(OCC)cc1NC(=O)c1cccnc1 | -19.2 | 0.323 | -22.2 | -0.6 | -1.14 | -0.4
CCN(CC)C(=O)C1CC(=O)N(c2ccc(F)c(Cl)c2)C1 (stereo not given) | 2.0 | -0.00642 | 27.9 | -1.1 | 0.0613 | 1.3
CC1(C)Cc2nc3oc4c(N(CCO)Cc5ccccc5)ncnc4c3cc2CO1 | 1.7 | -0.466 | 1.8 | -0.7 | 8.13* | -8.0 | M1 agonist conf=-12;M4 ag counter=-20
O=C(c1ccc(Cn2c(=O)[nH]c3ccccc3c2=O)cc1)N1CCN(c2ccccn2)CC1 | 12.7 | -0.997 | 0.6 | -1.3 | 3.78* | 9.2 | M1 agonist conf=-7.73;M4 ag counter=-19.9
COc1ccc(OCC(=O)Nc2cccc(OC)c2)cc1 | 7.8 | -0.548 | 29.6 | -1.5 | 0.345 | -20.7
COC(=O)C1CCN(C(=O)COC(=O)CC(NC(N)=O)c2ccc(Cl)cc2)CC1 (stereo not given) | -13.4 | 0.116 | -11.4 | 1.0 | 0.181 | 16.0
CCOC(=O)N1CCN(C(=O)c2ccc3c(=O)n(Cc4ccc(OC)cc4)c(=S)[nH]c3c2)CC1 | -11.9 | -1.67 | 2.5 | -0.6 | 1.76 | -6.4
COC(=O)c1ccc(-c2cc(C(=O)O)c3cc4c(cc3n2)OCCO4)cc1 | -39.8 | 0.247 | 10.8 | -0.6 | -0.994 | 7.8
CCCOC(=O)c1ccc(OCC(O)Cn2c(C)nc3ccccc32)cc1 (stereo not given) | 95.0* | -0.289 | -39.9 | -1.2 | 5.69* | -35.7 | M1 agonist conf=?;M4 ag counter=-84.5
CCN(CC)c1ccc2c(C)c(CN3CCOCC3)c(=O)oc2c1 | -64.9 | -2.95* | -1.8 | 1.8 | 7.1* | 4.1 | M1 agonist conf=43.1;M4 ag counter=-0.888
CCCNS(=O)(=O)c1ccc(CCC(=O)N2CCCCC2)cc1 | / | 1.07 | -5.8 | / | 4.79* | 1.1 | M1 agonist conf=?;M4 ag counter=-49
COc1ccc(CNC(=O)c2cccc3c2C(=O)N(Cc2cccnc2)C3)cc1 | -7.6 | 0.296 | -26.5 | -0.7 | 2.45 | -5.0
O=C(NCc1nc2ccccc2[nH]1)c1cc2ccccc2oc1=O | -24.6 | 0.179 | -10.9 | 1.2 | -0.514 | 17.4
O=C(NCc1cccnc1)C1c2ccccc2C(=O)N1Cc1ccco1 (stereo not given) | -3.4 | 0.0195 | -3.3 | -0.5 | 10.8* | 5.0 | M1 agonist conf=-16.3;M4 ag counter=-19.4
O=C(N1CCCC1)n1c(Cc2ccccc2)nc2ccccc21 | / | 1.35 | 6.0 | 0.0 | 6.38* | 6.0 | M1 agonist conf=?;M4 ag counter=-82.3*
O=C(NCC(=O)N(c1ccccc1)C(C(=O)NCC1CCCO1)c1ccccc1)c1ccco1 (stereo not given) | 6.5 | -0.317 | -15.6 | -0.7 | 8.32* | 7.2 | M1 agonist conf=?;M4 ag counter=-54.4
COc1ccc(C(=O)COC(=O)CN2CC(=O)Oc3ccccc32)cc1Br | 13.0 | 0.0586 | -11.6 | -2.4 | 2.18 | -3.3
COC(=O)c1ccccc1NC(=O)c1cc(-c2cccc(OC)c2)on1 | -2.2 | 0.29 | -3.6 | -0.7 | 0.544 | 1.6
COCCN1C(=O)c2ccccc2C(C(=O)NCCCN2CCCC2=O)C1c1c[nH]c2ccccc12 (stereo not given) | -2.3 | -0.298 | 15.1 | -0.9 | -0.393 | 14.0
CCC(Sc1nc(N)cc(=O)[nH]1)C(=O)NC(C(=O)OC)c1ccccc1 (stereo not given) | / | 0.868 | -9.6 | 0.2 | 3.23* | -3.5 | M1 agonist conf=-10.9;M4 ag counter=-43.8
Cc1ccc(S(=O)(=O)N2CCOCC2)cc1C(=O)NCc1cn2ccsc2n1 | 14.1 | -0.361 | -9.4 | 0.8 | 0.195 | 12.4
CS(=O)(=O)N1CCN(CC2CC3C=CC2C3)CC1 (stereo not given) | -18.0 | -6.84* | -1.1 | -0.4 | 37.3* | -2.0 | M1 agonist conf=208*;M4 ag counter=-53
O=C(Cc1ccc(F)cc1)Nc1c2c(nn1-c1cccc(Cl)c1)CS(=O)C2 (stereo not given) | 23.6 | 0.387 | -5.2 | -1.3 | -0.0158 | -18.5
Cc1cc(C)c2c(=O)[nH]c(=O)n(Cc3ccccc3)c2n1 | -3.9 | 0.592 | -8.0 | -0.4 | -0.0402 | -2.9
SMILES | S1P1 ag pot | M1 antagonist | RORa activator | S1P3 ag | M1 agonist | SF1 activator | others
COc1ccc(-c2cn3cc(C)ccc3n2)cc1OC | -8.6 | 0.33 | -13.3 | -0.4 | 2.24* | 19.5 | M1 agonist conf=?;M4 ag counter=?
CCOc1cc(N2CCOCC2)c(OCC)cc1NC(=O)COC(=O)CCc1c[nH]c2ccccc12 | -19.0 | -0.207 | -3.3 | 0.3 | -0.00107 | 1.4
O=C(NC1CCCCC1)c1ccc(S(=O)(=O)N2CCOCC2)cc1 | 13.1 | -0.116 | 13.8 | -1.0 | -0.43 | -10.0
Cc1cccc2cc(C(c3nnnn3Cc3ccccc3)N3CCN(c4ccccc4)CC3)c(=O)[nH]c12 (stereo not given) | -19.4 | 0.155 | -15.6 | 0.1 | 6.4* | 11.9 | M1 agonist conf=?;M4 ag counter=?
O=C(CSc1n[nH]c(-c2ccccc2O)n1)N1CCCc2ccccc21 | -8.6 | 1.25 | -2.5 | -0.6 | 11.1* | 14.8 | M1 agonist conf=?;M4 ag counter=-47.6
COc1ccccc1C(c1nnnn1Cc1ccccc1)N1CCN(c2nc3ccccc3s2)CC1 (stereo not given) | 3.6 | 0.389 | 23.1 | -1.4 | -0.0345 | 15.6
CCOC(=O)Cc1nnc(NC(=O)c2ccccc2OCC)s1 | / | 0.43 | / | / | -2.67 | /
CCCN1CCN(C(=O)c2cccc3c2C(=O)N(CCOC)C3)CC1 | -2.7 | 1.09 | 2.2 | -0.8 | 0.619 | 0.4
CC1CCN(CCNC(=O)c2ccc(NC(=O)C3CCCO3)cc2)CC1 (stereo not given) | / | 0.0325 | -1.3 | / | -0.406 | -7.6
O=C(Nc1sc2c(c1C(=O)NC1CC1)CCCCCC2)c1ccco1 | 16.3 | 0.114 | -12.9 | -0.3 | 0.132 | -8.0
CC1CCC(NC(=O)c2cc3c(=O)n(C)c4ccccc4c3n2C)CC1 (stereo not given) | -9.3 | -0.193 | 40.6 | -1.5 | 3.7* | 31.8 | M1 agonist conf=-7.57;M4 ag counter=-16.8
O=C1Nc2ccccc2C1=Nc1ccc(-c2nnc3n2CCCCC3)cc1 | 4.8 | -0.254 | 14.7 | 0.6 | 0.262 | 2.3
